Experiment [1] is described as follows: inhibitors of TNFa-induced NFkB p65 translocation, primary screen, imaging, HUVEC, MLSMR starter and 10KST1 sets (AID 438).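 Further: compound added about 3h40 before a 20 min TNFalpha stimulation.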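 On inhibition: signal is the nuclear over cytoplasmic p65 intensity ratio per well.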 Conditions: HUVEC TNFa-induced p65 nuclear translocation; cell count: measured here: nuclei count (cytotoxicity indicator), at 2.08 µM; inhibition: at 2 µM, stronger effect = higher value, 0% TNFa-plus-vehicle, 100% no-TNFa wells.
Experiment [2] can be described thus: reduction of polyQ htt aggregates in cells – imaging, exon1htt(103Q)mCFP cells, high-content imaging, primary screen (AID 483;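 active means visual image review flags a hit and inhibition of aggregation exceeds 20%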;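 further: compound exposure lasted 3 days before fixation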;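 on nuclei count: percent of the per-plate median nuclei count of sample wells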). Conditions: exon1htt(103Q)mCFP cell line, aggregate imaging, at 2 µM; inhibition of aggregation: stronger effect = higher value; nuclei count: measured here: cell count, toxicity.
Experiment [3] is described as follows: endothelial E-selectin expression blockers – imaging, HUVEC, immunofluorescence, MLSMR starter and 10KST1 sets, primary screen (AID 487;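 active means visually confirmed hit in the image check and inhibition above 20%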;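 on inhibition: signal is fraction of cell area covered by stained E-selectin grains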;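 on nuclei count: 100% = median nuclei count of all wells on the same plate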). Conditions: HUVEC TNFalpha-induced E-selectin immunofluorescence imaging, at 2 µM; inhibition: stronger effect = higher value; nuclei count: measured here: cell number, toxicity.
For experiment [4], the target named is Voltage-gated potassium channel subunit beta-2 (Rattus norvegicus) (UniProt P62483). The experiment can be described thus: inhibitors of rat Kvbeta2 reductase activity – biochemical, NADPH fluorescence, primary screen (AID 622;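 active means fluorescence slope higher than the sample average by over 3 SD, cut at about -0.22 in these data, passing the limit was not always enough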;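 further: slope of raw intensity against log time taken from 70 to 1610 s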). Conditions: recombinant KvBeta, 4-cyanobenzaldehyde reduction, at 10 µM, stronger effect = higher value.
For experiment [5] the target is unchanged. Nature of the experiment: enhancers of rat Kvbeta2 NADPH turnover – biochemical, NADPH fluorescence, primary screen (AID 623;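 active means NADPH fluorescence slope more negative than the mean of all samples by about 3 SD, 99.7% confidence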;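 further: fluorescence intensity change per second fitted from 20 to 320 s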). The note with it: Recombinant KvBeta, NADPH fluorescence decrease slope, 10 min; at 10 µM; stronger effect = lower value.
The target in experiment [6] is Muscarinic acetylcholine receptor M4 (Homo sapiens) (UniProt P08173). The experiment can be described thus: M4-linked GIRK flux change, two-sided – cell-based, HEK293 M4/GIRK, thallium flux, BTC-AM, M4 allosteric agonist project, primary screen (AID 625;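 active means fluorescence slope after compound addition differing from the mean of all tested samples at 99.7% confidence, mostly higher but some lower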;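 further: thallium influx through GIRK channels coupled to M4 in HEK293 cells with BTC-AM dye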). The note with it: at 10 µM, actives lie on both sides. An outline of the steps: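 System: HEK293 cells with M4 receptor and GIRK channels | Incubation: Cells overnight at 37 °C, BTC-AM loading 1 h, reads 2 min total | Technique: Kinetic BTC-AM fluorescence sampled at 1 Hz, 10 s pre-addition baseline | Measure: Post-addition slope, 15–24 s, of baseline-normalized fluorescence | Control set: Carbachol positive, DMSO negative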

Experiment [7] can be described thus: blockers of RIG-like receptor reporter activation – cell-based, Sendai virus stimulus, luciferase, 10K MLSCN set, TLR/RLR signaling modifier project, primary screen (AID 602276;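 active means inhibition at or above 50% at 10 µM; inactive means inhibition below 50%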;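 further: firefly luciferase from ISG56 promoter only with Renilla not read in this screen; 0% = Sendai virus plus DMSO and 100% = medium plus DMSO without virus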). The note with it: HEK293 RL24 IRF3 luciferase reporter, at 10 µM, stronger effect = higher value. A general note: A reporter such as luciferase makes a cellular process visible.
The nature of experiment [8]: TLR3 IRF3 reporter activation blockers – cell-based, poly I:C stimulus, luciferase, 10K MLSCN set, primary screen (AID 602277;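 active means inhibition of the reporter signal at or above 50%; inactive means inhibition below 50%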). Conditions: HEK293-TLR3 RL24 IRF3 luciferase reporter, at 10 µM, stronger effect = higher value.

One may read the inhibition as the change of the read-out against control, counted positive when it falls.

Calls of active or inactive are those of the source.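 How the source made its calls, unless noted: active means inhibition above 20% together with a positive visual image hit; inconclusive means visual image hit but inhibition not above 20%; inactive means no visual image hit.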

Muscarinic acetylcholine receptor M4 (Homo sapiens), sequence (P08173 whole entry, looked up): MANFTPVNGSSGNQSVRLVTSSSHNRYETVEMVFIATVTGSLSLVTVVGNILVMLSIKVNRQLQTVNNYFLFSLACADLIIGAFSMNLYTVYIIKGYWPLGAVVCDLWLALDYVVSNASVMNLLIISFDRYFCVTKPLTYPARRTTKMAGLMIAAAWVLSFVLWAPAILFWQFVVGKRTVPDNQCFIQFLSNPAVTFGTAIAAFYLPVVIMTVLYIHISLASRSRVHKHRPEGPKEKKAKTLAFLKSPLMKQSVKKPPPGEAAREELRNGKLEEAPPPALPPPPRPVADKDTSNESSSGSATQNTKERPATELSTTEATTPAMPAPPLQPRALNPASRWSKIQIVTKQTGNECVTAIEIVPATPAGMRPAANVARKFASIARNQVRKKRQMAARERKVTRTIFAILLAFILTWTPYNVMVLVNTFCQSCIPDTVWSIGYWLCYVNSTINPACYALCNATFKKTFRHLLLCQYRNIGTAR
Voltage-gated potassium channel subunit beta-2 (Rattus norvegicus), sequence (P62483 whole entry, looked up): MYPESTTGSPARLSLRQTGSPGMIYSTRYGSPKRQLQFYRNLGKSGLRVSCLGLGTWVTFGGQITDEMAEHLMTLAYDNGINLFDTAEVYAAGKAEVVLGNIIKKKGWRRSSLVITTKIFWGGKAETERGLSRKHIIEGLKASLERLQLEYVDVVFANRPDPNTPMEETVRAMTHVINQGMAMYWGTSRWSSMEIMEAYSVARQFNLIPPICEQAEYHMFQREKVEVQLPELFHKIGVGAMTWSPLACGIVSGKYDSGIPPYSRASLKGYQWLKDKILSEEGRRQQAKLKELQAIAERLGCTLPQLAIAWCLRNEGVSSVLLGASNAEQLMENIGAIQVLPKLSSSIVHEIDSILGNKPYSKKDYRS

For the compound `CCn1c(SCC(=O)N2CCCc3ccccc32)nnc1-c1cccs1`, the cell count in experiment [1] stood at 697. Moreover, the inhibition in experiment [1] was 1.4% (inactive); in experiment [3] it was -172% (inactive); in experiment [7] it was 14% (inactive); in experiment [8], 13.4% (inactive). Also, the inhibition of aggregation in experiment [2] is 4.3% (inactive). Moreover, the figures for the nuclei count in experiment [2] and in experiment [3] were 98.7% and 129%, respectively. Further, the fluorescence slope in experiment [4] is -0.531 (inactive); in experiment [6], 0.00467 (inactive). The NADPH fluorescence slope in experiment [5] is -2.4e-05 (inactive).

In the case of `O=C(NCc1ccco1)c1cc2c(s1)CSC2`, the cell count in experiment [1] was determined as 473. In addition, the inhibition in experiment [1] was -4.3% (inactive); in experiment [3], -31.1% (inactive); in experiment [7], 9.74% (inactive); in experiment [8], 12.5% (inactive). In addition, the inhibition of aggregation in experiment [2] was 3.2% (inactive). Besides, the nuclei count in experiment [2] was 105%; in experiment [3], 118%. Besides, the figures for the fluorescence slope in experiment [4] and in experiment [6] were -0.544 (inactive) and 0.00557 (inactive), respectively. In addition, the NADPH fluorescence slope in experiment [5] was 1.9e-05 (inactive).

As for `CCOC(=O)C1=C(CC)Nc2ccccc2N=C1NC(=O)Nc1ccccc1OC`, in experiment [1], the cell count came out at 485. Besides, the inhibition in experiment [1] is -12.3% (inactive); in experiment [3], -15% (inactive); in experiment [7] it was 26.2% (inactive); in experiment [8] it was 38.4% (inactive). In addition, the inhibition of aggregation in experiment [2] was 7.2% (inactive). Further, the figures for the nuclei count in experiment [2] and in experiment [3] were 116% and 119%, respectively. In addition, the fluorescence slope is -0.593 (inactive) in experiment [4] and 0.00703 (inactive) in experiment [6]. For the same compound, the NADPH fluorescence slope in experiment [5] is 2.9e-06 (inactive).

On to `Cc1nc2ccccc2cc1C(=O)NCc1ccco1`, for which, in experiment [1], the cell count was 387. In addition, the inhibition in experiment [1] is 3.2% (inactive); in experiment [3] it was -278% (inactive); in experiment [7], 1.46% (inactive); in experiment [8] it was 0.0614% (inactive). In addition, the inhibition of aggregation in experiment [2] is -3.6% (inactive). Further, the nuclei count in experiment [2] was 75.3%; in experiment [3], 126%. Further, the fluorescence slope in experiment [4] was -0.53 (inactive); in experiment [6] it was 0.00494 (inactive). Also, the NADPH fluorescence slope in experiment [5] was -3.7e-05 (inactive).

With `c1csc(-c2nc3nc4ccccc4nc3n2Cc2ccc3c(c2)OCO3)c1`, in experiment [1], the cell count is 837. For the same compound, the inhibition is 1.7% (inactive) in experiment [1], -9.5% (inactive) in experiment [3], -28.9% (inactive) in experiment [7] and -79.4% (inactive) in experiment [8]. For the same compound, the inhibition of aggregation in experiment [2] is -18.6% (inactive). Also, the values for the nuclei count in experiment [2] and in experiment [3] were 114% and 108%, respectively. The fluorescence slope is -0.405 (inactive) in experiment [4] and 0.00582 (inactive) in experiment [6]. Also, the NADPH fluorescence slope in experiment [5] was -4.1e-05 (inactive).

On to `Cc1ccc(-n2nnnc2SCC(=O)N2CCc3ccccc3C2)cc1`, for which the cell count in experiment [1] stood at 526. Further, the inhibition in experiment [1] was -10.2% (inactive); in experiment [3], -28.6% (inactive); in experiment [7], 8.66% (inactive); in experiment [8] it was 11% (inactive). Also, the inhibition of aggregation in experiment [2] is -6.8% (inactive). Further, the nuclei count is 104% in experiment [2] and 148% in experiment [3]. Moreover, the fluorescence slope in experiment [4] was -0.49 (inactive); in experiment [6], 0.00503 (inactive). For the same compound, the NADPH fluorescence slope in experiment [5] was 8.4e-07 (inactive).

Take `COc1ccc(OC)c(NC(=O)CSc2nc3ccccc3c(=O)n2CCNC(C)=O)c1`: the cell count in experiment [1] was 497. Moreover, the inhibition in experiment [1] is -4.3% (inactive); in experiment [3], -17.6% (inactive); in experiment [7], 14.7% (inactive); in experiment [8], 18.6% (inactive). Further, the inhibition of aggregation in experiment [2] is 10.1% (inactive). Also, the nuclei count in experiment [2] was determined as 111%; in experiment [3], 115%. Also, the fluorescence slope in experiment [4] is -0.455 (inactive); in experiment [6], 0.00813 (inactive). In experiment [5], the NADPH fluorescence slope is 4e-05 (inactive).

`CCn1cc(/C=C(/C#N)S(=O)(=O)c2ccccc2)cn1`: the cell count in experiment [1] worked out at 593. Moreover, the inhibition in experiment [1] is -10.9% (inactive); in experiment [3], -61.5% (inactive); in experiment [7], -4.56% (inactive); in experiment [8], -9.84% (inactive). In addition, in experiment [2], the inhibition of aggregation was 7% (inactive). The nuclei count in experiment [2] came out at 75%; in experiment [3] it was 99.9%. For the same compound, the fluorescence slope in experiment [4] is -0.488 (inactive); in experiment [6], 0.00519 (inactive). In experiment [5], the NADPH fluorescence slope was -9.1e-05 (inactive).

`CCSCCC(NC1=CC(=O)CC(C)(C)C1)C(=O)O` (centres undefined): the cell count in experiment [1] was 353. The inhibition in experiment [1] is 9.3% (inactive); in experiment [3], -77.8% (inactive); in experiment [7], -16.8% (inactive); in experiment [8] it was 98.7% (active). Also, the inhibition of aggregation in experiment [2] is 13.5% (inactive). The nuclei count in experiment [2] turned out to be 98%; in experiment [3] it was 94.9%. The fluorescence slope was -0.566 (inactive) in experiment [4] and 0.00496 (inactive) in experiment [6]. Besides, the NADPH fluorescence slope in experiment [5] is -6.6e-05 (inactive).

For `Cc1ccc(CCNC(=O)C2CCN(S(=O)(=O)c3cccc4nsnc34)CC2)cc1`, the cell count in experiment [1] is 644. The inhibition in experiment [1] is 5.2% (inactive); in experiment [3], -129% (inactive); in experiment [7] it was 0.47% (inactive); in experiment [8], -16.3% (inactive). Moreover, the inhibition of aggregation in experiment [2] is -9.1% (inactive). The nuclei count was found to be 96.4% in experiment [2] and 158% in experiment [3]. Further, the fluorescence slope is -0.461 (inactive) in experiment [4] and 0.00736 (inactive) in experiment [6]. In addition, the NADPH fluorescence slope in experiment [5] was 0.000103 (inactive).

With `CC1(C)Cc2noc(N)c2C(C)(C)N1OC(=O)c1ccco1`, the cell count in experiment [1] was determined as 295. The inhibition in experiment [1] is -6.6% (inactive); in experiment [3] it was -89.1% (inactive); in experiment [7], 16.2% (inactive); in experiment [8] it was 23.5% (inactive). In addition, in experiment [2], the inhibition of aggregation is 21.5% (inactive). Also, the results for the nuclei count in experiment [2] and in experiment [3] were 87.2% and 88.4%, respectively. Besides, the fluorescence slope in experiment [4] is -0.474 (inactive); in experiment [6] it was 0.00628 (inactive). Also, the NADPH fluorescence slope in experiment [5] is 2.9e-05 (inactive).

For `COc1cccc(NC(=O)CN2CCN(c3ccccc3F)CC2)c1`, the cell count in experiment [1] turned out to be 275. Moreover, the inhibition in experiment [1] is -7.3% (inactive); in experiment [3], 11.9% (inactive); in experiment [7], 17.2% (inactive); in experiment [8], 10.2% (inactive). Further, in experiment [2], the inhibition of aggregation was 19.4% (inactive). Moreover, the nuclei count came out at 90.1% in experiment [2] and 86.8% in experiment [3]. The fluorescence slope in experiment [4] is -0.526 (inactive); in experiment [6], 0.00586 (inactive). Moreover, the NADPH fluorescence slope in experiment [5] was 0.000174 (inactive).

As for `Cc1cc2c(s1)c1cnn(CC(=O)NCCc3ccccc3)c(=O)c1n2C`, in experiment [1], the cell count was 279. Also, the inhibition in experiment [1] is 17.5% (inactive); in experiment [3], -76.9% (inactive); in experiment [7], 15.1% (inactive); in experiment [8], -1.81% (inactive). Besides, the inhibition of aggregation in experiment [2] is -21.4% (inactive). Also, the nuclei count in experiment [2] amounted to 104%; in experiment [3], 102%. Also, the fluorescence slope in experiment [4] is -0.236 (inactive); in experiment [6], 0.00662 (inactive). Further, the NADPH fluorescence slope in experiment [5] was -7.6e-06 (inactive).

With `O=C(O)CCN1C(=O)c2ccccc2C1=O`, the cell count in experiment [1] stood at 325. The inhibition in experiment [1] is 5.2% (inactive); in experiment [3], -54.5% (inactive); in experiment [7], 14.6% (inactive); in experiment [8], 6.42% (inactive). Further, the inhibition of aggregation in experiment [2] is -1.9% (inactive). Also, the nuclei count amounted to 91.2% in experiment [2] and 107% in experiment [3]. Further, the values for the fluorescence slope in experiment [4] and in experiment [6] were -0.585 (inactive) and 0.00348 (inactive), respectively. The NADPH fluorescence slope in experiment [5] is -3e-05 (inactive).

Values taken from PubChem BioAssay.
